How the values were obtained:
Rattus norvegicus [1] = assay: In vivo analgesic activity of compound was determined by inflammatory hyperalgesia model at 3 mg/kg perorally in rat; assay type: functional; details: route oral
Outline: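 Male Sprague–Dawley rats received 1% carrageenan suspension (0.1 mL) into the right hind foot pad. Three hours later, compound (suspended in 1% Tween-80) was given by gavage. After 30 min, a heat stimulus was applied under the inflamed paw and withdrawal latency (s) recorded. The % inhibition of the stimulus-induced latency decrease was calculated relative to the untreated left paw.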

[2] = molecular target: T1, Prostaglandin G/H synthase 2 (Homo sapiens) (UniProt P35354); details: Blood; at 1 µM
T1 sequence (whole entry): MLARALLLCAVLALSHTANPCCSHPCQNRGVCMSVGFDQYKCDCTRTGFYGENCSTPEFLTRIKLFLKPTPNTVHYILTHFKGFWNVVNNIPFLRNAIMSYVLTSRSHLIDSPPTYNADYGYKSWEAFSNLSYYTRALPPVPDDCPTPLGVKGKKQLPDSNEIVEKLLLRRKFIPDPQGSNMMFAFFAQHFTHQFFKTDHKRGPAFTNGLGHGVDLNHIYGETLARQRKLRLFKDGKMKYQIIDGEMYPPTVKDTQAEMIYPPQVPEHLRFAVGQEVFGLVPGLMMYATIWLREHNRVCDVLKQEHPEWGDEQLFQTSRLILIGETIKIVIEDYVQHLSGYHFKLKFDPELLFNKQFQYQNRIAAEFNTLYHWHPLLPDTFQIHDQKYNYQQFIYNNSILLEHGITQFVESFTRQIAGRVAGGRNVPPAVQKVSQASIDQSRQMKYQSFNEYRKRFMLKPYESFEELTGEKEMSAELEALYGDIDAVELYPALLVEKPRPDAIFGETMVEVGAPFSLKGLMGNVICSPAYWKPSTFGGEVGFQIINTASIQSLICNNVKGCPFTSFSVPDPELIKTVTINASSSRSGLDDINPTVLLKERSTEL

[3] = molecular target: Prostaglandin G/H synthase 1 (Homo sapiens, UniProt P23219); assay type: cell-based, U-937
Prostaglandin G/H synthase 1, sequence (P23219 whole entry): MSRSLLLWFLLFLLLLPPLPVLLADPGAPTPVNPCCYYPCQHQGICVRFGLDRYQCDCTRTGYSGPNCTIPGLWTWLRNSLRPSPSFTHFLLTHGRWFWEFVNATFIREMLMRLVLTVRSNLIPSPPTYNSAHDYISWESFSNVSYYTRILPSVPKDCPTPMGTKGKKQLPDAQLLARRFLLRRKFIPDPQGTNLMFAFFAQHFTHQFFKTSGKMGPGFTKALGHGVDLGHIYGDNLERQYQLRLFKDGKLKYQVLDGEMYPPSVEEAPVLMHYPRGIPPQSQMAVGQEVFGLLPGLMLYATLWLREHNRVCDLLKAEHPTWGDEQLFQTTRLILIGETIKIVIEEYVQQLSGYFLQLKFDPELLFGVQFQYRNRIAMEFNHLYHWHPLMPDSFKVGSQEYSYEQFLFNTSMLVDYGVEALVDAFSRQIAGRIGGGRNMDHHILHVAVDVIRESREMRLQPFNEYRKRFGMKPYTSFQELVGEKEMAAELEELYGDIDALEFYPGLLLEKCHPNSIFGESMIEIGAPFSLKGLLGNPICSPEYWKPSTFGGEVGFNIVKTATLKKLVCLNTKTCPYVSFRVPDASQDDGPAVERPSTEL

[4] = Half life of compound was determined at 1 mg/kg intravenous administration in rat; assay type: ADME, organism-based; design: dose 1 mg/kg, route intravenous; details: in vivo
[5] = molecular target: T1, Prostaglandin G/H synthase 2 (Homo sapiens); details: Blood; at 10 µM
Rattus norvegicus [6] = assay: In vivo anti-inflammatory activity determined by rat carrageenan paw edema method at 10 mg/kg perorally; assay type: functional; details: route oral
Rattus norvegicus [7] = assay: In vivo anti-inflammatory activity by air pouch model at 1 mg/kg perorally in rat.; assay type: functional; details: route oral
Outline: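 Rat air pouch: sterile air (20 mL) was injected subcutaneously, with 10 mL refills every 2 days. On day 7, 2 mL of 1% lambda-carrageenan in saline was injected into the pouch. Compound was given orally (suspension in 1% CMC/Tween-80, 10 mL/kg) 0.5 h before carrageenan. At 6 h, exudate was collected and centrifuged, and supernatant PGE2 was measured by ELISA.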

Rattus norvegicus [8] = assay: Percentage of [51Cr]- secreted in feces was determined by fecal drug-induced bleeding method in rat at 100 mg/kg, bid for 4 days
Rattus norvegicus [9] = assay: In vivo inhibition of contralateral paw swelling after oral treatment for 28 days (1 mg/kg od) was determined by adjuvabt arthritis in rat; assay type: functional
Outline: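 Lewis rats (140–170 g, 7 weeks) received 0.5 mg Mycobacterium butyricum in light mineral oil intradermally into the right hind foot pad; controls received incomplete adjuvant. Groups of 10 were dosed orally at 1 mg/kg daily for 28 days, starting on the day of injection. Left hind paw volume was measured plethysmographically at the end and expressed as % inhibition versus controls.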

Row | SMILES | inhibition in vivo at 3 mg/kg (Rattus norvegicus [1]) | inhibition [2] | IC50 [3] | half-life [4] | inhibition [5] | inhibition in vivo at 10 mg/kg (Rattus norvegicus [6]) | inhibition in vivo at 1 mg/kg (Rattus norvegicus [7]) | Cr secretion (Rattus norvegicus [8]) | Inhibition (Rattus norvegicus [9])
1 | CS(=O)(=O)c1ccc(-n2cnc(Cl)c2-c2ccc3c(c2)OCO3)cc1 | 69.9% | 60.5% | > 10 µM | 3.5 h | 100% | 30.6% | – | – | –
2 | CS(=O)(=O)c1ccc(-n2cnc(Cl)c2-c2ccncc2)cc1 | 69.4% | 54.5% | > 10 µM | – | 82.4% | 31.7% | 50.2% | – | –
3 | Cc1ccc(-c2cc(C(F)(F)F)nn2-c2ccc(S(N)(=O)=O)cc2)cc1 [CELECOXIB] | 86.7% | – | – | – | – | 35.7% | 93.4% | 0.7% | 89%
4 | COc1cc(-c2c(Cl)ncn2-c2ccc(S(N)(=O)=O)cc2)ccc1F | 38% | – | > 1 µM | 3.8 h | 79.3% | 14.3% | 58.9% | – | –
5 | COc1cc(-c2c(Cl)ncn2-c2ccc(S(C)(=O)=O)cc2)ccc1F | 20.4% | 97.4% | > 10 µM | – | 92.6% | 25% | 15.1% | – | –
6 | Cc1ccc(-c2c(Cl)ncn2-c2ccc(S(C)(=O)=O)cc2)cc1F | – | 75.1% | > 10 µM | – | 100% | 22.6% | 18.5% | – | –
7 | NS(=O)(=O)c1ccc(-n2cnc(Cl)c2-c2ccccc2)cc1 | – | – | 5.1 µM | 2.9 h | 59.5% | 36.3% | 96.3% | – | –
8 | COc1ccc(-c2c(Cl)ncn2-c2ccc(S(C)(=O)=O)cc2)cc1Cl | 66.6% | 84.1% | > 10 µM | 3.6 h | 100% | 31.4% | 71.1% | – | –
9 | COc1ccc2c(c1)c(CC(=O)O)c(C)n2C(=O)c1ccc(Cl)cc1 [INDOMETHACIN] | – | – | – | – | – | 66.2% | – | 7.5% | 94%
10 | CS(=O)(=O)c1ccc(-n2cnc(Br)c2-c2ccc(F)cc2)cc1 | – | 85.2% | > 10 µM | – | 100% | – | 91.4% | – | –
11 | COc1ccc(-c2c(Cl)ncn2-c2ccc(S(C)(=O)=O)cc2)cc1C | – | 100% | > 10 µM | – | 100% | 21.4% | 75.6% | – | –
12 | CS(=O)(=O)c1ccc(-c2cnc(Br)n2-c2ccc(F)cc2)cc1 | – | 56.2% | > 10 µM | – | 92.8% | 40.4% | 35.5% | – | –
13 | CS(=O)(=O)c1ccc(-n2cnc(Cl)c2-c2ccccc2)cc1 | – | 82.6% | > 10 µM | 17 h | 96% | 29.2% | 83.2% | – | –
14 | Cc1ccc(-c2c(Cl)ncn2-c2ccc(S(N)(=O)=O)cc2)cc1 | – | 76.1% | 2.7 µM | 5.2 h | 100% | 32.6% | 62.3% | – | –
15 | Cc1ncn(-c2ccc(S(C)(=O)=O)cc2)c1-c1ccc(F)cc1 | – | 34.5% | > 10 µM | – | 86.5% | – | 45% | – | –
16 | NS(=O)(=O)c1ccc(-n2cnc(Cl)c2-c2ccc(F)cc2)cc1 | – | – | 3.1 µM | 17 h | 61.4% | 38.6% | 93.2% | – | –
17 | CS(=O)(=O)c1ccc(C2=C(c3ccccc3)C(=O)OC2)cc1 [ROFECOXIB] | 83.4% | 84.1% | – | – | 100% | 33.3% | 95.3% | 0.6% | 87%
18 | COc1ccc(-c2c(Cl)ncn2-c2ccc(S(C)(=O)=O)cc2)cc1 | – | 100% | 1.3 µM | – | 100% | 33.4% | – | – | –
19 | CCOc1ccc(-c2c(Cl)ncn2-c2ccc(S(N)(=O)=O)cc2)cc1Cl | – | 26.8% | 15.5 µM | – | 99.9% | 18.5% | – | – | –
20 | CS(=O)(=O)c1ccc(-n2cnc(Cl)c2-c2ccccc2F)cc1 | – | 66.2% | 100 µM | – | 100% | 21.5% | – | – | –
21 | CN(C)c1ccc(-c2c(Cl)ncn2-c2ccc(S(C)(=O)=O)cc2)cc1Cl | 63.8% | 64.6% | 1.9 µM | 1.2 h | 98.9% | 33.3% | 43% | – | –
22 | CS(=O)(=O)c1ccc(-c2cnc(Cl)n2-c2ccc(F)cc2)cc1 | – | 85.6% | > 10 µM | – | 100% | 20.4% | 55.2% | – | –
23 | COc1cc(-c2c(Cl)ncn2-c2ccc(S(C)(=O)=O)cc2)ccc1C | – | 77.1% | > 10 µM | – | 100% | 9.2% | – | – | –
24 | Cc1ccc(-c2c(Cl)ncn2-c2ccc(S(C)(=O)=O)cc2)cc1 | – | 90.5% | > 10 µM | 1.7 h | 100% | 21.6% | 65.5% | – | –
25 | CCOc1ccc(-c2c(Cl)ncn2-c2ccc(S(N)(=O)=O)cc2)cc1 | 82.8% | – | 2.2 µM | 2.2 h | – | 29.2% | 98.9% | 0.5% | 97%
26 | CCN(CC)c1ccc(-c2c(Cl)ncn2-c2ccc(S(C)(=O)=O)cc2)cc1 | 64.1% | 9.7% | > 10 µM | – | 100% | 24.2% | 64.1% | – | –

Source: ChEMBL document CHEMBL1145864, “Synthesis and structure-activity relationship of a new series of COX-2 selective inhibitors: 1,5-diarylimidazoles” (J Med Chem, 2003)
